Calls of active or inactive are those of the source.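 The calls were made as follows, unless noted: active = viability at or under a set limit in both replicates, limit being median viability minus 3 SD (cut at about 48% in these data, passing the limit was not always enough); inconclusive = at or under the limit in just one replicate; inactive = at or above the limit in both replicates.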
What was measured:
[1] = reduced viability of SK-BR-3 breast cancer cells – cell-based, 24 h, human, pilot screen (AID 572;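 active = viability at or below 10% of carrier control in both of two separate runs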;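 also: compound exposure lasted between 18 and 24 h rather than exactly 24 h; 100% = carrier-treated control wells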); conditions: SK-BR-3 viability, CellTiter-Glo luminescence, at 10 µM, stronger effect = lower value
[2] = HUVEC growth inhibition – cell-based, human, primary screen (AID 575;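 active = viability at or below 30% in both replicate assays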;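 also: 100% = median of untreated cell wells with 0.1% DMSO on each plate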); conditions: HUVEC proliferation, CellTiter-Glo luminescence, 72 h; at 10 µM; stronger effect = lower value
How it was run: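 Test system: primary human umbilical vein endothelial cells; medium: endothelial basal medium with 2% FBS plus growth supplements; dosing: 10 µM compound only; times: 72 h treatment at 37 °C; signal: CTG luminescence; read-out: % viability relative to median vehicle-well signal on each plate; control set: vehicle and MePR control wells; plate: 384-well, collagen-coated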

[3] = H69AR cell proliferation blockers – human, duplicate replicates, primary screen (AID 580); conditions: H69AR lung tumor cells viability, ATP luminescence, 72 h; at 10 µM; stronger effect = lower value;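 also: 100% = mean luminescence of untreated wells and 0% = no signal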
[4] = MRP1 drug-resistance reversers in H69AR cells – cell-based, doxorubicin co-treatment, pilot screen (AID 601;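 active = viability loss from added drug above about 55%, and viability with drug at most 40%, in both replicates, limit read from the data, passing the limit was not always enough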); conditions: CellTiter-Glo, 72 h, at 10 µM; for differential viability (reversal): stronger effect = higher value
[5] = yeast transport mutant growth inhibition pilot in 384-well plates, post-Golgi transport modulator project (AID 636; in the data active = inhibition above about 31%); conditions: absorbance 615 nm, about 18 h, stronger effect = higher value
[6] = growth suppression of yeast trafficking mutant, preliminary HTS, modulators of trafficking downstream of Golgi apparatus project, 1536-format plate, OD 615 nm (AID 637; in the data active = inhibition above about 30%); conditions: yeast transport mutant growth, absorbance 615 nm, 18 h; stronger effect = higher value
[7] = H69AR cells + 2 uM doxorubicin, measured here: viability with 2 uM doxorubicin, stronger effect = lower value
[8] = H69AR cells, compound alone cytotoxicity

Row | Structure (SMILES) | viability [1] | viability [2] | viability [3] | differential viability (reversal) ([4]; H69AR cells + 2 uM doxorubicin) | viability [4, 7] | viability [4, 8] | inhibition [5] | inhibition [6]
1 | O=C1c2oc3ccccc3c(=O)c2C(c2cccnc2)N1Cc1ccco1 (stereo not drawn) | 98% (inactive) | 106% (inactive) | 87.8% (inactive) | -0.59% (inactive) | 88.4% | 87.8% | -0.96% (inactive) | -2.36% (inactive)
2 | c1ccc2c(c1)CCCC2C1=NCCN1 (stereo not drawn) | 100% (inactive) | 84.6% (inactive) | 95.3% (inactive) | 6.75% (inactive) | 88.6% | 95.3% | -2.6% (inactive) | 1% (inactive)
3 | COc1c2occc2c(OC)c2c(=O)cc(C)oc12 | 87% (inactive) | 67.9% (inactive) | 91.2% (inactive) | -1.66% (inactive) | 92.8% | 91.2% | 0.13% (inactive) | -5.17% (inactive)
4 | Cc1ccccc1Cc1c(C)nc2c(C(=O)N3CCN(Cc4ccc5c(c4)OCO5)CC3)cnn2c1C | 103% (inactive) | 59.6% (inactive) | 79% (inactive) | 6.94% (inactive) | 72.1% | 79% | -1.04% (inactive) | 1.48% (inactive)
5 | Cc1cccc(CC2CC(=O)N(c3ccccc3)C2=O)c1 (stereo not drawn) | 117% (inactive) | 101% (inactive) | 102% (inactive) | 10.5% (inactive) | 91.9% | 102% | -3.77% (inactive) | -5.9% (inactive)
6 | Cc1ccc(Cn2ccc(NC(=O)c3cc(-c4cccs4)on3)n2)cc1 | 96% (inactive) | 48.7% (inactive) | 82.9% (inactive) | 0.115% (inactive) | 82.8% | 82.9% | -2.6% (inactive) | -2.46% (inactive)
7 | CCOc1cc(C(=O)N(C)Cc2cc3ccccc3[nH]c2=O)cc(OCC)c1OCC | 92% (inactive) | 107% (inactive) | 98.6% (inactive) | 2.04% (inactive) | 96.6% | 98.6% | -7.43% (inactive) | -4.18% (inactive)
8 | COC(=O)CSc1nnc(-c2cccs2)n1-c1ccc(Cl)cc1 | 88% (inactive) | 93.8% (inactive) | 89.8% (inactive) | 6.75% (inactive) | 83.1% | 89.8% | -8.49% (inactive) | -4.68% (inactive)
9 | CCN(CC)C(=O)CSC1=C(C#N)C(c2ccco2)C(C(=O)OCCOC)=C(C)N1 (stereo not drawn) | 116% (inactive) | 101% (inactive) | 78% (inactive) | 6.37% (inactive) | 71.6% | 78% | -6.16% (inactive) | 2.58% (inactive)
10 | CCN(CC)C(c1ccc(C)cc1)c1nnnn1C1CCCCC1 (stereo not drawn) | 64% (inactive) | 102% (inactive) | 75.5% (inactive) | 7% (inactive) | 68.5% | 75.5% | -6.13% (inactive) | -4.73% (inactive)
11 | CC(NC(=O)NC12CC3CC(CC(C3)C1)C2)C1CCCO1 (stereo not drawn) | 80% (inactive) | 103% (inactive) | 103% (inactive) | 10.1% (inactive) | 93.4% | 103% | -3.7% (inactive) | 1.27% (inactive)
12 | CCN(CC)C(=O)c1ccc(O)c(OC)c1 | 100% (inactive) | 90.7% (inactive) | 101% (inactive) | 0.23% (inactive) | 101% | 101% | -4.94% (inactive) | -5% (inactive)
13 | CC(C)CNS(=O)(=O)c1ccc(CCC(=O)NCc2ccco2)cc1 | 113% (inactive) | 88.6% (inactive) | 84.5% (inactive) | -3.21% (inactive) | 87.7% | 84.5% | -4.93% (inactive) | 1.29% (inactive)
14 | c1ccc(-c2cc(-c3nc(-c4ccccn4)no3)c3ccccc3n2)cc1 | 139% (inactive) | 63.9% (inactive) | 59% (inactive) | 2.75% (inactive) | 56.3% | 59% | -2.7% (inactive) | 8% (inactive)
15 | COc1ccc(C(=O)Nc2nc(C)c(C(=O)N(C)C)s2)cc1OC | 70% (inactive) | 91% (inactive) | 94.9% (inactive) | 10.6% (inactive) | 84.3% | 94.9% | -8.63% (inactive) | 4.52% (inactive)
16 | COc1ccc(NC(=O)N2CCN(c3nc(-c4cccc(OC)c4)cs3)CC2)cc1 | 94% (inactive) | 49.3% (inactive) | 82.8% (inactive) | -4.01% (inactive) | 86.8% | 82.8% | -9.59% (inactive) | -4.52% (inactive)
17 | CCN1C(=O)C2(C(C#N)=C(N)Oc3n[nH]c(C(C)C)c32)c2ccccc21 (stereo not drawn) | 113% (inactive) | 103% (inactive) | 89.2% (inactive) | -1.03% (inactive) | 90.2% | 89.2% | -8.9% (inactive) | -0.81% (inactive)
18 | Cc1ccc(NC(=O)CC2C(=O)NC3CCCCC3N2C(=O)c2ccc(F)cc2)cc1C (stereo not drawn) | 108% (inactive) | 100% (inactive) | 101% (inactive) | 12.5% (inactive) | 88.5% | 101% | -2.47% (inactive) | 3.11% (inactive)

Row | Structure (SMILES) | viability [1] | viability [2] | viability [3] | differential viability (reversal) ([4]; H69AR cells + 2 uM doxorubicin) | viability [4, 7] | viability [4, 8] | inhibition [5] | inhibition [6]
19 | CCN(C(C)=O)c1nnc(CSc2nc3ccccc3s2)s1 | 114% (inactive) | 72.5% (inactive) | 100% (inactive) | 13.3% (inactive) | 86.7% | 100% | -0.52% (inactive) | -2.95% (inactive)
20 | COc1ccccc1N1CCN(CC(O)COc2cccc3ccccc23)CC1 (stereo not drawn) | 83% (inactive) | 74.9% (inactive) | 77.4% (inactive) | -13.3% (inactive) | 90.7% | 77.4% | -1.3% (inactive) | -1.5% (inactive)
21 | Cc1cccc(NC(=O)CCCCCN2C(=O)c3ccccc3C2=O)n1 | 92% (inactive) | 105% (inactive) | 105% (inactive) | 2.47% (inactive) | 102% | 105% | -7.12% (inactive) | 5.45% (inactive)
22 | O=C(NC1CC1)C1CCC(=O)N1C1CCCC1 (stereo not drawn) | 93% (inactive) | 102% (inactive) | 105% (inactive) | 16.3% (inactive) | 88.4% | 105% | -1.17% (inactive) | 0.33% (inactive)
23 | COc1cccc(NC(=O)N2CCC(N3CCCCC3)CC2)c1 | 92% (inactive) | 88.2% (inactive) | 94.5% (inactive) | -2.56% (inactive) | 97.1% | 94.5% | -4.29% (inactive) | -0.49% (inactive)
24 | COc1cc([C@@H]2[C@H]3CN(C)CC=C3C(C#N)=C(N)C2(C#N)C#N)cc2c1OCO2 | 101% (inactive) | 93.1% (inactive) | 89.8% (inactive) | -5.09% (inactive) | 94.8% | 89.8% | -2.19% (inactive) | 0.18% (inactive)
25 | Cc1c(C)n(C(=O)CN2CCN(c3ccccn3)CC2)c2ccccc12 | 102% (inactive) | 81.2% (inactive) | 81.7% (inactive) | -0.845% (inactive) | 82.5% | 81.7% | -5.2% (inactive) | -2.73% (inactive)
26 | COC(=O)CSc1nnc(CSc2nc(C)cc(C)n2)n1Cc1ccco1 | 81% (inactive) | 104% (inactive) | 99.8% (inactive) | 24.3% (inactive) | 75.5% | 99.8% | -4.53% (inactive) | -7.27% (inactive)
27 | CC(=O)Nc1nc(C)c(-c2csc(Nc3ccc(O)cc3)n2)s1 | 114% (inactive) | 19.7% (active) | 13.3% (active) | -5.39% (inactive) | 18.6% | 13.3% | -3.95% (inactive) | -6.13% (inactive)
28 | Cc1ccc(-c2nnc3c4ccccc4c(C)nn23)cc1NC(=O)c1ccco1 | 81.5% (inactive) | 98.2% (inactive) | 91.8% (inactive) | -3.85% (inactive) | 95.7% | 91.8% | -5.27% (inactive) | 6.51% (inactive)
29 | O=C(CN1C(=O)CCS(=O)(=O)c2ccccc21)Nc1cccc(F)c1 | 115% (inactive) | 115% (inactive) | 106% (inactive) | 9.57% (inactive) | 96.5% | 106% | 3.65% (inactive) | -1.09% (inactive)
30 | O=C(c1cccnc1)N1CCN(C(=O)c2ccccc2F)CC1 | 97% (inactive) | 98.5% (inactive) | 97.2% (inactive) | 11.5% (inactive) | 85.7% | 97.2% | -4% (inactive) | -5.09% (inactive)
31 | O=C(c1cccc2c1C(=O)N(Cc1cccnc1)C2)N1CCN(c2ccccc2)CC1 | 127% (inactive) | 97.3% (inactive) | 93.3% (inactive) | 3.83% (inactive) | 89.5% | 93.3% | -4.93% (inactive) | -1.09% (inactive)
32 | COc1cccc(-c2nnc(NC(=O)Cc3cccs3)s2)c1 | 88% (inactive) | 84.8% (inactive) | 82.6% (inactive) | -14.2% (inactive) | 96.8% | 82.6% | -5.34% (inactive) | 5.16% (inactive)
33 | Cc1ccc(S(=O)(=O)N2CCCN(S(=O)(=O)C3CCS(=O)(=O)C3)CC2)cc1 (stereo not drawn) | 124% (inactive) | 101% (inactive) | 99.1% (inactive) | 8.77% (inactive) | 90.4% | 99.1% | -7.2% (inactive) | 1.09% (inactive)
34 | COC(=O)c1ccccc1NC(=O)c1cnc2sccn2c1=O | 110% (inactive) | 87.9% (inactive) | 104% (inactive) | 8.43% (inactive) | 95.5% | 104% | -3.6% (inactive) | -0.91% (inactive)
35 | COC(=O)c1[nH]c2ccc(C)cc2c1NC(=O)CN1CCC(C)CC1 | 101% (inactive) | 94.5% (inactive) | 92.5% (inactive) | -6.15% (inactive) | 98.6% | 92.5% | -4.27% (inactive) | -2.73% (inactive)
36 | O=C(Cn1[nH]c(=O)c2ccccc2c1=O)OCC(=O)N1CCCc2ccccc21 | 90% (inactive) | 101% (inactive) | 102% (inactive) | 13.7% (inactive) | 88.7% | 102% | -5.73% (inactive) | -2.55% (inactive)

Reference: PubChem BioAssay
